Assay results published in paper PMC5644278 (Alzheimer's & Dementia : Translational Research & Clinical …, 2016).

Legend:
healthy male subjects [1] = assay: Treatment emergent adverse events, single dose study; type: in vivo, human; conditions: donepezil 10 mg oral
healthy male subjects [2] = assay: Adaptive tracking; type: in vivo, human; conditions: donepezil 10 mg oral; healthy elderly males
In short: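 Healthy males got one intranasal spray dose in a double-dummy design with oral capsules: 11 mg for young subjects, 22 or 33 mg for elderly subjects, 6 per dose, with age-matched nasal placebo. NeuroCart tests were run twice before dosing, then at 1, 2, 3, 4, 5, 6, 8 and 10 h after, in a quiet room, one subject per session. Analysis was mixed-model ANOVA: treatment, time and treatment×time fixed, subject random, baseline as covariate.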

For `COc1cc2c(cc1OC)C(=O)C(CC1CCN(Cc3ccccc3)CC1)C2` (stereo not shown) [donepezil, reference compound], the “Nausea, incidence” value (healthy male subjects [1]; healthy elderly males) was 16.7%, the “Diarrhea, incidence” value (healthy male subjects [1]; healthy elderly subjects) was 33.3% and the “Vomiting, incidence” value (healthy male subjects [1]; healthy elderly subjects) was 16.7%. For the same molecule, the “adaptive tracking compared with placebo (in words)” value (healthy male subjects [2]) was “improvement”.
